From PubChem BioAssay AID449761 (Broad Institute, 2010)
Records with an inconclusive call do not appear. Active and inactive are the calls of the source.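 How the source made its calls: active means compounds raising caspase signal with fitted AC50 no more than tenfold above the top tested dose; inconclusive means flat curve at 30 to 70% activity, or unusable fit; inactive means the rest.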

Tested on: MEF WT non-primed, caspase-Glo luminescence, 3 h
Experiment: caspase activity of non-primed cells – cell-based, caspase-Glo luminescence, 3 h, counter-screen for Bcl2-A1 inhibitor project, dose response (AID 449761)
Summary of the method: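 Technique: CaspaseGlo luminescence | Material: Non-primed wild-type MEF cells | Quantity: 2500 cells/well | Times: 3 h compound at 37 °C, 1 h detection at room temperature | Dosing: 100 nL compound added per well by pin transfer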

Compound `COc1cc(/C=C(/C#N)c2nc3ccccc3[nH]2)ccc1OCC(=O)Nc1ccccc1C(C)C` has an AC50 of 7.53 µM.
`CCN(C(=O)CCN1C(=O)c2ccccc2S1(=O)=O)c1ccccc1` was tested, and the AC50 was > 35 µM (inactive).
With `Cc1ccc2nc(N(CCCN(C)C)C(=O)c3ccc(S(=O)(=O)N4CCc5ccccc5C4)cc3)sc2c1` the AC50 was > 35 µM (inactive).
In the case of `CCc1nc(N=Nc2c(O)[nH]c3ccccc23)c2c3c(sc2n1)CCC3`, the AC50 was 18.2 µM.
Compound `CC1=NNC(=O)/C1=C\c1cn(-c2ccccc2)nc1-c1cccs1` has an AC50 of 14.3 µM.
With `CCOC(=O)CSC1=N/C(=C/c2ccc(-n3cncn3)cc2)C(=O)N1C(C)=O` the AC50 was > 35 µM (inactive).
In the case of `CCn1c(Cl)c(C=O)s/c1=N\S(=O)(=O)c1ccccc1`, the AC50 was > 35 µM (inactive).
With `CCOCCCNC(=O)c1ccc2c(c1)N=C(CC)c1cc(Br)ccc1S2` the AC50 was > 35 µM (inactive).
For `COc1ccc(-c2ccc3c(c2)S(=O)(=O)c2cccc(C(=O)NC[C@@H]4CCCO4)c2C3=O)cc1OC`, the AC50 was > 35 µM (inactive).
Work on `COc1ccc(-c2cc3ccccc3oc2=O)cc1NC(=S)NC(=O)c1ccc2c(c1)OCCO2` yielded an AC50 of 5.96 µM.
`CCOC(=O)C(C(=O)OCC)c1cc(Br)c2noc3c2c1C(=O)c1ccccc1-3` gave an AC50 of 8.67 µM.
`COc1cc(NC(=O)c2ccc(C)cc2C)ccc1NC(=O)c1cc2ccccc2o1` showed an AC50 of 30.4 µM.
For `Cc1ccc2c(c1)c(C1=c3ccccc3=NC1=O)c(O)n2C`, the AC50 was > 35 µM (inactive).
Work on `COc1ccc2[nH]c3c(=O)n(/N=C/[C@H]4C(C)C=C(C)CC4C)c(=O)[nH]c3c2c1` (some centres undefined) yielded an AC50 of 10.1 µM.
Work on `COc1ccc(NC(=O)C(=O)N/N=C\c2ccc(CNC(=O)C(=O)Nc3ccc(C)c(C)c3)o2)c(OC)c1` yielded an AC50 of 23.5 µM.
`CCC1CCCCN1S(=O)(=O)c1ccc(NC(=O)c2nc(S(C)(=O)=O)ncc2Cl)cc1` (centres undefined) gave an AC50 of 4.2 µM.
With `COc1cc(-c2cc(-c3ccccc3)nc(SCC(=O)Nc3nccs3)c2C#N)cc(OC)c1OC` the AC50 was > 35 µM (inactive).
With `COc1ccc(OC)c(NC(=O)c2cc(-c3cc(C)ccc3O)n[nH]2)c1` the AC50 was > 35 µM (inactive).
With `Cc1nn(Cc2c(Cl)cccc2Cl)c(C)c1NC(=O)c1cn(-c2ccccc2)nc1-c1ccccc1` the AC50 was 16.6 µM.
For `CC(C)(C)c1ccc2c(c1)OC(C(=O)N/N=C\c1ccc[nH]1)CO2` (centres undefined), the AC50 was > 35 µM (inactive).
In the case of `O=C(c1ccc(COc2ccc3ccccc3c2)o1)N1N=C(C(F)F)CC1(O)C(F)F` (centres undefined), the AC50 was > 35 µM (inactive).
For `COc1ccc(C=C2C=C(C(C)(C)C)C(=O)C(C(C)(C)C)=C2)cc1OC`, the AC50 was 2.98 µM.
With `Cc1occc1-c1nnc(SCC(=O)NCCc2ccccc2)n1Cc1ccccc1` the AC50 was > 35 µM (inactive).
For `COc1ccc(S(=O)(=O)N2CC(O)CC2C(=O)OCC(=O)Nc2ccc(Cl)cn2)cc1` (centres undefined), the AC50 was > 35 µM (inactive).
In the case of `COc1ccc(OC[C@@H](O)CNC(=O)c2cccc3c2C(=O)c2ccc(-c4ccc(F)cc4OCc4ccccc4)cc2S3(=O)=O)cc1`, the AC50 was > 35 µM (inactive).
`NS(=O)(=O)c1ccc(N/N=C2/CCCCC2C2CCCCC2)c([N+](=O)[O-])c1` (centres undefined) gave an AC50 of 33.5 µM.
Work on `CC(C)CC(NC(=O)c1ccc(Cl)cc1)C(=O)OCC(=O)c1ccc2c(c1)NC(=O)CO2` (centres undefined) yielded an AC50 of 4.28 µM.
`COc1cc(CN2CCN(c3cc(C)ccc3C)CC2)ccc1O` was tested, and the AC50 was > 35 µM (inactive).
For `COc1ccc(-c2ccc3c(c2)S(=O)(=O)c2cccc(C(=O)NCCOc4ccccc4)c2C3=O)cc1OC`, the AC50 was > 35 µM (inactive).
`CCOc1cccc(C(=O)Nc2cccc(-c3nnc(-c4ccc(C)cc4)o3)c2)c1` was tested, and the AC50 was 23.6 µM.
In the case of `CCOc1cc(/C=N/Nc2cc(C)nc(-n3nc(C)cc3C)n2)ccc1O`, the AC50 was > 35 µM (inactive).
`Cc1ccc(NC(=S)NC(NC(=O)Cc2cccc3ccccc23)C(Cl)(Cl)Cl)cc1` (centres undefined) gave an AC50 of 22.9 µM.
Compound `O=C(NN=C1c2ccccc2-c2ccccc21)c1cccc(Br)c1` has an AC50 of 35.6 µM.
In the case of `Cc1ccc(Sc2c([N+](=O)[O-])c(=O)n(C)c3ccccc23)cc1`, the AC50 was > 35 µM (inactive).
`CCOC(=O)c1ccc(-c2ccc(/C=N/NC(=O)CN(c3cccc(C)c3)S(C)(=O)=O)o2)cc1` was tested, and the AC50 was 31.1 µM.
In the case of `C=C1/C=C(\C)[C@](C)(O)C[C@H](O)CC(=O)[C@H](O)[C@@H](O)[C@H](C)C[C@H](C)OC(=O)/C(C)=C/CC/C=C/[C@@H]2O[C@H]2C[C@H](C)C1`, the AC50 was > 35 µM (inactive).
`CCOc1ccc(OCC(=O)N(CCC2=CCCCC2)c2c(N)n(Cc3ccccc3)c(=O)[nH]c2=O)cc1` was tested, and the AC50 was 26.8 µM.
`CCc1nnc(NC(=O)CSc2nc(-c3ccccc3)cc(-c3ccc(F)cc3)c2C#N)s1` was tested, and the AC50 was 32.2 µM.
`Cc1ccc(CS(=O)(=O)c2ncc(Cl)c(C(=O)Nc3nnc(C(C)C)s3)n2)cc1` was tested, and the AC50 was > 35 µM (inactive).
